In the library only some 2.4% were active in any assay of this set; here they are far more common.
MC4R antag cAMP = blocks human MC4R cAMP signaling | MC4R-expressing cells, MTII-stimulated cAMP, LANCE TR-FRET | P32245 | AID 540295 | hit rate 0.48% among 360,000 | inhibition, % at 6.5 µM;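 active = inhibition above its plate's cutoff, the mean of tested wells on that plate plus 3 SD, cut at about 29% in these data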
Target sequence (P32245 whole entry, looked up): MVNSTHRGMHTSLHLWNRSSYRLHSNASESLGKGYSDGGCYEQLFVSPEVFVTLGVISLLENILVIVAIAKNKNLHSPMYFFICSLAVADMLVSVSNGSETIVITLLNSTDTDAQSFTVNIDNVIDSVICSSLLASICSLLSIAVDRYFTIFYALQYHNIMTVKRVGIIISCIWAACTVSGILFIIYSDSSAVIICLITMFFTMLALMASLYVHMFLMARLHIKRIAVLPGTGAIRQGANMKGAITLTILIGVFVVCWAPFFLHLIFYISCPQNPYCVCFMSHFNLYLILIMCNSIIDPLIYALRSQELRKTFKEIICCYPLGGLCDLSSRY
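Assay system: U2OS cells stably expressing human melanocortin 4 receptor (MC4R) / Dosing: 6.5 µM / Timing: compound 30 min, challenge 1 h, detection 1 h / Measured by: Eu-cAMP/anti-cAMP TR-FRET, emission 671 nm / Replicates: singlicate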
HTR5A ag = activates human HTR5A in OPRM1-OPRD1 agonist counter-screen; HTR5A agonist assay, luminescence, cell-based; activation, % at 9.3 µM; AID 504692; P47898; hit rate 0.61% among 340,000; in the data active = activation mostly above about 9.5%, no sharp cut-off; inactive = mostly below about 7.6%
Target sequence (P47898 whole entry, looked up): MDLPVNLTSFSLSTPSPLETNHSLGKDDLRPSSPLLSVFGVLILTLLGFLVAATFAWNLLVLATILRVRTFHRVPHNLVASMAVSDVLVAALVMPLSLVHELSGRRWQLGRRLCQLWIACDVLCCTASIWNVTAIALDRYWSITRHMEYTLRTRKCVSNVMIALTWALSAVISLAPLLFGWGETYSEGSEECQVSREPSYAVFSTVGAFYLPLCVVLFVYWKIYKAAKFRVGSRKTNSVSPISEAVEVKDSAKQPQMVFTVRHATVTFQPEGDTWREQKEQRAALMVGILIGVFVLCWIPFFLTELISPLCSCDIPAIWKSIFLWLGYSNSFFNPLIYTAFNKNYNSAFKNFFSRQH
OPRM1-OPRD1 ag = OPRM1-OPRD1 heterodimerization agonism; P35372+P41143; cells, luminescence; activation, % at 9.3 µM; hit rate 0.3% among 340,000; AID 504326; in the data active = activation above about 18%
MC4R barr agon = human MC4R agonism via beta-arrestin; P32245; U2OS MC4R beta-arrestin complementation, luminescence; percent of melanotan II response, DMSO zero; activation, % at 8.9 µM; hit rate 0.98% among 360,000; AID 540308;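 active = activation above a per-plate cutoff, the mean activation of sample wells on that plate plus 3 SD, cut at about 8% in these data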
MOR-DOR inv ag = inverse agonist of human OPRM1-OPRD1 heterodimerization; P35372+P41143; cell-based MOR-DOR heterodimer luminescence, inverse agonism; inhibition, % at 9.3 µM; hit rate 0.21% among 340,000; in the data active = inhibition above about 22%, passing the limit was not always enough
HTR5A inv ctr = HTR5A inverse agonism, opioid heterodimer counter-screen; hit rate 0.083% among 340,000; inhibition, % at 9.3 µM; AID 504634; HTR5A cell line, luminescence; P47898; in the data active = inhibition mostly above about 23%, no sharp cut-off; inactive = mostly below about 18%
MC4R barr conf = human MC4R beta-arrestin agonism confirmation; U2OS MC4R beta-arrestin recruitment, luminescence; scaled DMSO 0%, Melanotan II 100%; hit rate 31% among 2,400; shares compounds with MC4R barr agon; activation, % at 8.9 µM;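 active = mean activation across replicates above the hit cutoff set in the earlier primary screen, cut at about 8% in these data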
MOR DOR agonist = activates mu-delta opioid heterodimer, MC4R agonist counter-screen; shares compounds with MC4R barr agon; U2OS PathHunter beta-arrestin, beta-gal luminescence; percent of deltorphin B response, DMSO zero; activation, % at 9.2 µM; hit rate 5.8% among 2,400; AID 602194;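 active = mean activation across replicates exceeds the hit threshold derived in the earlier primary screen, cut at about 18% in these data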
Of the large screens only hits and unclear results are named; the others gave an inactive call (follow-up assays come after a bar, where shown).

O=C(Nc1ccccc1Cl)c1ccccc1	none
CCc1ccc(OCCNc2cc(N3CCNC(C)C3)ccc2[N+](=O)[O-])cc1 (stereo unspecified)	MC4R barr agon 11.4 | MC4R barr conf 23.4 | MOR DOR agonist inactive
COc1cccc(-c2cc(NC(C)=O)c3ncc(-c4ccc(OC)c(OC)c4)n3c2)c1	MC4R barr agon 16.7 (no result: HTR5A ag, OPRM1-OPRD1 ag, MOR-DOR inv ag, HTR5A inv ctr) | MC4R barr conf 10.6 | MOR DOR agonist inactive
N#CCCN(C(=O)COC(=O)C1CCN(S(=O)(=O)c2ccccc2C(F)(F)F)CC1)c1ccccc1	none
O=C(CSc1nnnn1-c1ccc(F)cc1)Nc1nc2ccccc2s1	MC4R barr agon 31 | MC4R barr conf inactive | MOR DOR agonist inactive
Cc1ccc(C(=O)NCC(=O)NCC(=O)OCC(=O)c2cccs2)cc1	none
CCOC(=O)c1ccc(NC(=O)CCc2nc(-c3ccc(Cl)cc3)no2)cc1	none
COc1cccc(C(=O)NCc2ccc(-c3nc4ccccc4s3)cc2)c1	MC4R barr agon 30 | MC4R barr conf inactive | MOR DOR agonist inactive
CC(C)(C)CC(=O)Nc1nnc(SCC(=O)N2CCCCC2)s1	none
C[C@@H]1CN([C@H](C)CO)S(=O)(=O)c2ccc(Br)cc2O[C@H]1CN(C)C(=O)Nc1ccccc1	none (no result: HTR5A ag, OPRM1-OPRD1 ag, MOR-DOR inv ag, HTR5A inv ctr)
CC(=O)c1nn(-c2cccc(Br)c2)cc1C(=O)c1ccc(C)cc1	MC4R barr agon 35 | MC4R barr conf inactive | MOR DOR agonist inactive
COc1ccc(CCN2CC(C(=O)NCCc3ccc(C(F)(F)F)cc3)CCC2=O)cc1 (stereo unspecified)	none
CCc1nc2oc3ccccc3c(=O)c2c(=O)n1-c1ccc(C)cc1	none (no result: HTR5A ag, OPRM1-OPRD1 ag, MOR-DOR inv ag, HTR5A inv ctr)
N#Cc1nc(-c2ccc(OCc3ccc(Cl)cc3)cc2)oc1NCc1cccnc1	MC4R barr agon 15 | MC4R barr conf inactive | MOR DOR agonist inactive
CCCC(C)NC(=O)CN(Cc1ccco1)S(=O)(=O)c1ccccc1 (stereo unspecified)	none
CCCSc1nc2c(c(=O)[nH]c(=O)n2C)n1Cc1ccc(C)cc1	none
Cc1cccc(/C=N/NC(=O)c2ccncc2)n1	none
C=CCSc1nc2c(c(=O)[nH]c(=O)n2C)n1Cc1ccc(C)cc1	MC4R barr agon 14 | MC4R barr conf inactive | MOR DOR agonist inactive
Clc1cccc(-c2cc3nc(NCCOc4ccccc4)ccn3n2)c1	MC4R barr agon 11 (no result: HTR5A ag, OPRM1-OPRD1 ag, MOR-DOR inv ag, HTR5A inv ctr) | MC4R barr conf inactive | MOR DOR agonist inactive
O=C(COC(=O)c1ccccc1Nc1ccccc1)Nc1ccccc1	MC4R barr agon 15 | MC4R barr conf inactive | MOR DOR agonist inactive
CC(=O)O/N=C(\N)c1cnn2c(C(F)(F)F)cc(C(F)(F)F)nc12	none
CC(=O)Nc1cc(-c2ccc(F)cc2)cn2c(-c3ccc(F)cc3)cnc12	MC4R barr agon 24.6 (no result: HTR5A ag, OPRM1-OPRD1 ag, MOR-DOR inv ag, HTR5A inv ctr) | MC4R barr conf 14.6 | MOR DOR agonist inactive
O=C(COc1ccc(C(=S)N2CCOCC2)cc1Cl)Nc1ccccc1Cl	MC4R barr agon 22 | MC4R barr conf inactive | MOR DOR agonist inactive
Cc1cc(NC(=O)COC(=O)c2ccc(C)c(C)c2)no1	none
COC(=O)[C@@]1(Cc2ccccc2)[C@H]2C(=O)N(C)C(=O)[C@H]2[C@H]2CN=C(SC)N21	none
COc1cc(CC(=O)NCCc2ccc(OCc3ccccc3)cc2)c([N+](=O)[O-])cc1OC	MC4R barr agon 12.4 | MC4R barr conf inactive | MOR DOR agonist inactive
COc1ccc(O)c(-c2cc(C(F)(F)C(F)F)nc(-c3ccccc3)n2)c1	MC4R barr agon 14 | MC4R barr conf 17 | MOR DOR agonist inactive
CCCCCCCOC(=O)C[N+](C)(C)CCOC1CC2CCC1(C)C2(C)C (stereo unspecified)	MC4R barr agon 12 | MC4R barr conf 18 | MOR DOR agonist inactive
CC(/C=N/NC(=O)c1ccc(Br)cc1)=C\c1ccccc1	MC4R barr agon 28.1 | MC4R barr conf inactive | MOR DOR agonist inactive
CC(=O)C1=C(O)C2(C)c3c(O)c(C)c(O)c(C(C)=O)c3OC2CC1=O (stereo unspecified)	none (no result: HTR5A ag, OPRM1-OPRD1 ag, MOR-DOR inv ag, HTR5A inv ctr)
COc1ccc(-c2cnnc(N/N=C/c3ccc(OC)c(OC)c3)n2)cc1	MC4R barr agon 13 | MC4R barr conf inactive | MOR DOR agonist inactive
Cc1ccc(C)c(OCc2ccc(C(=O)NN)o2)c1	MC4R barr agon 15 | MC4R barr conf inactive | MOR DOR agonist inactive
COc1cc(/C=C(\NC(=O)c2ccccc2)C(=O)N2CC3CC(C2)c2cccc(=O)n2C3)cc(OC)c1OC (stereo unspecified)	none
O=c1[nH]c2cc(C(F)(F)F)ccc2n1-c1cc(C(F)(F)F)ccc1O	MC4R barr agon 10 | MC4R barr conf inactive | MOR DOR agonist inactive
O=C(Nc1ccc(Cl)c(Cl)c1)c1ccc(Cl)c(Cl)c1	MC4R barr agon 14.4 | MC4R barr conf inactive | MOR DOR agonist inactive
O=C(NC(Nc1nc2ccc([N+](=O)[O-])cc2s1)(C(F)(F)F)C(F)(F)F)c1cccnc1	none
COc1ccc(/C(C)=N/Nc2ncc(Cl)cc2Cl)c(O)c1	MC4R barr agon 13 | MC4R barr conf inactive | MOR DOR agonist inactive
CCOc1ccc2nc(NC(=O)Cn3[nH]c(=O)c4ccccc4c3=O)sc2c1	none
O=C(Nc1ccc(F)cc1F)c1csc(-c2cccs2)n1	MC4R barr agon 15 | MC4R barr conf inactive | MOR DOR agonist inactive
CS(=O)(=O)N(Cc1ccc(Cl)cc1)c1ccc(C(=O)NCCC2=CCCCC2)cc1	MC4R barr agon 13 | MC4R barr conf inactive | MOR DOR agonist inactive
CN(C)c1nc(C(=O)Nc2ccccc2)nc(N(C)C)n1	none
O=C(CN1CCCC1)Nc1cccc(Cl)c1	none
COc1ccc(Oc2ccc3c(C(F)(F)F)cc(C(F)(F)F)nc3n2)cc1	none
CC(C)n1c(O)c(N=NC(=O)C2COc3ccccc3O2)c2ccccc21 (stereo unspecified)	none
Cn1nc(-c2ccccc2)cc1NC(=O)Nc1ccc(C(C)(C)C)cc1	MC4R barr agon 12 | MC4R barr conf inactive | MOR DOR agonist inactive
CCCCCCOc1ccc(/C(C)=N/NC2=NCCN2)cc1	MC4R barr agon 11 | MC4R barr conf 29 | MOR DOR agonist inactive
CCOC(=O)C1(Cc2cccc(OC)c2)CCN(C/C=C/c2ccccc2)CC1	MC4R barr agon 12 | MC4R barr conf 10 | MOR DOR agonist inactive
COc1ccc(/C=C/C(=O)Oc2ccc(/C=N/NC(=O)c3ccccc3)cc2)cc1OC	MC4R barr agon 23 | MC4R barr conf inactive | MOR DOR agonist 22
c1ccc(COC2CCCN(Cc3nc(Cc4ccccc4)no3)C2)cc1 (stereo unspecified)	MC4R barr agon 9.9 | MC4R barr conf inactive | MOR DOR agonist inactive
Cc1ccc(C2(CCNC(C)c3cccs3)CCOC(C(C)C)C2)cc1 (stereo unspecified)	none

Bioassay records (PubChem)
